Results collected from several papers.
Lines come from different studies, so protocols differ.
Medium: plasma

`CC(C)[C@](O)(c1ccc2cc(OC(F)F)c(OC(F)F)cc2c1)c1c[nH]nn1` has an AUC(0-inf) of 31100 ng·h/mL (female human; oral, 450 mg, single dose).
The AUC(0-inf) of `O=C(/C=C/c1cccc(S(=O)(=O)Nc2ccccc2)c1)NO` is reported as 86400 ng·h/mL (human; intravenous, 2000 mg/m², patients).
`Nc1ccc(-c2nc([C@H]3CCc4cc(-c5cc(Cl)ccc5-n5cnnn5)cc(=O)n43)c(F)[nH]2)c(F)n1` has an AUC(0-inf) of 17500 ng·h/mL (human; oral, 80 mg, single dose, fasted).
`CCc1nc2c(C)cc(N3CCN(CC(=O)N4CC(O)C4)CC3)cn2c1N(C)c1nc(-c2ccc(F)cc2)c(C#N)s1` gave an AUC(0-inf) of 2400 ng·h/mL (human; oral, 60 mg, single dose, fed, healthy volunteers).
For `CO[C@H]1/C=C\C=C(/C)C(=O)NC2=CC(=O)C(NCCN(C)C)=C(C[C@@H](C)C[C@H](OC)[C@H](O)[C@@H](C)/C=C(\C)[C@@H]1OC(N)=O)C2=O`, the AUC(0-inf) was 1220 ng·h/mL (human; intravenous, 12 mg/m², patients, infusion).
`O=C(Nc1c(Cl)cncc1Cl)c1ccc(OC(F)F)c(OCC2CC2)c1` has an AUC(0-inf) of 81.4 ng·h/mL (human; oral, 0.375 mg, multiple doses, once daily).
For `COc1ccc(-n2nc(C(N)=O)c3c2C(=O)N(c2ccc(N4CCCCC4=O)cc2)CC3)cc1`, the AUC(0-inf) was 3410 ng·h/mL (male human; oral, 25 mg, single dose).
The AUC(0-inf) of `CC(C)(O)c1ccccc1-c1ccc2[nH]c(/C=C/c3ccc(C(F)(F)F)cc3)nc2c1` is reported as 5690 ng·h/mL (male human; oral, 30 mg, single dose, fasted).
`C[C@@]1(c2cc(NC(=O)c3ccc(C#N)cn3)ccc2F)C=CSC(N)=N1` has an AUC(0-inf) of 2550 ng·h/mL (human; oral, 30 mg, single dose).
For `CCCCC[C@H](O)CC[C@@H]1[C@H]2Cc3cccc(OCC(=O)O)c3C[C@H]2C[C@H]1O`, the AUC(0-inf) was 0.34 ng·h/mL (human; inhaled, 18 µg, single dose, healthy volunteers).
For `CC(=O)Oc1ccccc1C(=O)O`, the AUC(0-inf) was 7690 ng·h/mL (human; oral, 650 mg, healthy volunteers).
`CCOc1cc2ncc(C#N)c(Nc3ccc(OCc4ccccn4)c(Cl)c3)c2cc1NC(=O)/C=C/[C@H]1CCCN1C` gave an AUC(0-inf) of 386 ng·h/mL (human; oral, 80 mg, single dose).
With `COc1ccc([C@@H]2CN(C(=O)[C@@H](O)CO)C[C@@]2(C)[C@@H](C)O)cc1OC1CN(c2ccc(C)cn2)C1` the AUC(0-inf) was 211 ng·h/mL (human; oral, 0.5 mg, single dose, healthy volunteers).
`Cn1cc(-c2ccc(S(=O)(=O)[C@@H]3C[C@@H](C(=O)NC4(C#N)CC4)N(C(=O)C4(C(F)(F)F)CC4)C3)c(C(F)(F)F)c2)cn1` gave an AUC(0-inf) of 12600 ng·h/mL (human; oral, 100 mg, single dose, fed).
The AUC(0-inf) of `CCc1cnn2c(NCc3ccc[n+]([O-])c3)cc(N3CCCC[C@H]3CCO)nc12` is reported as 796 ng·h/mL (human; intravenous, 9 mg/m², patients).
`CC(C)(Sc1ccncc1-c1ccc(C#N)c2ccccc12)C(=O)O` has an AUC(0-inf) of 92.8 ng·h/mL (male human; oral, 5 mg, single dose, fed, healthy volunteers).
The AUC(0-inf) of `CN(C)CCCNC(=O)/C(=C/CCCCC(=O)NO)COc1cccc2ccccc12` is reported as 37500 ng·h/mL (human; intravenous, 250 mg/m², single dose).
`CC(C)n1cc(C#N)c2cc(-n3cc(C(=O)O)cn3)ccc21` gave an AUC(0-inf) of 44300 ng·h/mL (human; oral, 200 mg, single dose, fed).
`CCCOc1ccc([C@H]2CNC(=O)N2c2ccc3[nH]cnc3c2)cc1` gave an AUC(0-inf) of 2110 ng·h/mL (human; oral, 200 mg, fasted, healthy volunteers).
For `C=C(F)C(=O)N1CCN(c2nc(OC[C@@H]3CCCN3C)nc3c2CCN(c2cccc4cccc(Cl)c24)C3)C[C@@H]1CC#N`, the AUC(0-inf) was 37100 ng·h/mL (human; oral, 600 mg, single dose, fasted).
With `C[C@@H](Oc1ccc(S(C)(=O)=O)cc1C(=O)N1C[C@@H]2C[C@]2(c2cc(C(F)(F)F)on2)C1)C(F)(F)F` the AUC(0-inf) was 12.2 µM·h (human; oral, 25 mg, single dose).
`CS(=O)(=O)CCC#N` gave an AUC(0-inf) of 327000 ng·h/mL (human; oral, 300 mg, single dose, fasted).
The AUC(0-inf) of `CO[C@H]1CC[C@H](N2C(=O)CNc3ncc(-c4ccc(C(C)(C)O)nc4)nc32)CC1` is reported as 378 ng·h/mL (human; oral, 15 mg, patients).
